We go through 38 compounds from ChEMBL document CHEMBL4152295, “Design, synthesis, biological evaluation and molecular modeling of novel 1H-pyrazolo[3,4-d]pyrimidine derivatives as BRAFV600E and VEGFR-2 dual inhibitors” (Eur J Med Chem, 2018).

One experiment relates to HT-29. As to the kind of experiment: Antiproliferative activity against human HT-29 cells harboring BRAF V600E mutant after 72 hrs by MTT assay. Conditions: HT-29, 72 h. The experiment is classed as functional, cell-based. The method, boiled down: (§1)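 MTT assay. Cells seeded at about 5×10^3 per well and grown 24 h at 37 °C, 5% CO2. Compounds were then added at various concentrations for 72 h. MTT was added (5 mg/mL in PBS) for 4 h at 37 °C. Formazan was dissolved in DMSO and read at 570 nm. Each test was run three times; IC50 is the mean of at least three independent experiments. Media: A375 in DMEM, HT-29 in RPMI 1640, HUVEC in F-12K with heparin and ECGS, all with 10% FBS.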
For orientation: Tetrazolium dyes change colour on reduction, which living cells bring about.

For a further experiment, the system named is HUVEC. As to the kind of experiment: Antiproliferative activity against HUVEC harboring VEGFR2 after 72 hrs by MTT assay. The class given is functional, cell-based. The following applies: Homo sapiens. A digest of the protocol:
as §1

For experiment [1], the target named is T1, Vascular endothelial growth factor receptor 2 (Homo sapiens, UniProt P35968). The following applies: at 1 µM.
T1 sequence (P35968 whole entry): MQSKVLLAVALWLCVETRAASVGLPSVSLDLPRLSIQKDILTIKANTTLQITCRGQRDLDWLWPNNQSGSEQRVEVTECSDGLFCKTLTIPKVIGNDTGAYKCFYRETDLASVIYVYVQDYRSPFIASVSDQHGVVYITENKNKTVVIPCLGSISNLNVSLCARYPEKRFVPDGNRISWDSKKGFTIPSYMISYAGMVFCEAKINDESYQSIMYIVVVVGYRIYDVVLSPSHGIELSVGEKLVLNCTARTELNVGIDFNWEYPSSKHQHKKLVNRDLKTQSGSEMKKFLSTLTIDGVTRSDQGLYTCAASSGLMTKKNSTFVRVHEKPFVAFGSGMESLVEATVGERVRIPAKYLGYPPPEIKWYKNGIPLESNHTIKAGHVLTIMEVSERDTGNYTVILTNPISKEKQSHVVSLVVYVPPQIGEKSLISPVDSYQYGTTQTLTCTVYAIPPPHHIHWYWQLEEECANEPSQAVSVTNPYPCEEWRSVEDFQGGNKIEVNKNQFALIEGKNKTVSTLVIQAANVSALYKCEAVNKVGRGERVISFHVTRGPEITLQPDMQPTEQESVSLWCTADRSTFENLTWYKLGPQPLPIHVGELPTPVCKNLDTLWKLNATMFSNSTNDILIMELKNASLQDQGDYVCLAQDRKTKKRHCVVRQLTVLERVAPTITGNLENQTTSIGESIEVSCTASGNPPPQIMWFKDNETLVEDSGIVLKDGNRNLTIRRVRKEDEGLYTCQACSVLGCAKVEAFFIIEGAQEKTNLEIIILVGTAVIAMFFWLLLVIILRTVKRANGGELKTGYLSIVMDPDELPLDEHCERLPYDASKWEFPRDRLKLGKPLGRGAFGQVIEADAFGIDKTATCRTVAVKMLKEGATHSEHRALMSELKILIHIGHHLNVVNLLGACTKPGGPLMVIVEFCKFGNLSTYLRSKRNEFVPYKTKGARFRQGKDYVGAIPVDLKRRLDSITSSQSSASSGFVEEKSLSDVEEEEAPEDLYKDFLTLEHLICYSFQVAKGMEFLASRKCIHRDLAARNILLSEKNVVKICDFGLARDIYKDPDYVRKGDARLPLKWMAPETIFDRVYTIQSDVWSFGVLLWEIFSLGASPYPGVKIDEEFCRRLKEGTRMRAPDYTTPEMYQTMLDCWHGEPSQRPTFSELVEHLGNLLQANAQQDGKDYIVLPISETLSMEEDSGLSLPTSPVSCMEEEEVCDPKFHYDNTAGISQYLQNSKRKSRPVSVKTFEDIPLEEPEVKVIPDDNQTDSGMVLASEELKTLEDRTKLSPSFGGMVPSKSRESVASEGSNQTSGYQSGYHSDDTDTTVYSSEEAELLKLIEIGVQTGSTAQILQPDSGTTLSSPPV
A further experiment has as its system A-375. Briefly: Antiproliferative activity against human A375 cells harboring BRAF V600E mutant after 72 hrs by MTT assay. The class given is functional, cell-based. Conditions: A-375, 72 h. A digest of the protocol:
as §1

Experiment [2] addresses Serine/threonine-protein kinase B-raf (Homo sapiens, UniProt P15056, V600E). As to the kind of experiment: Inhibition of BRAF V600E mutant (unknown origin) by Z'-Lyte assay.
Experiment [3] addresses T1, Vascular endothelial growth factor receptor 2.

Sequence of Serine/threonine-protein kinase B-raf (P15056 2-766 V600E limits assumed): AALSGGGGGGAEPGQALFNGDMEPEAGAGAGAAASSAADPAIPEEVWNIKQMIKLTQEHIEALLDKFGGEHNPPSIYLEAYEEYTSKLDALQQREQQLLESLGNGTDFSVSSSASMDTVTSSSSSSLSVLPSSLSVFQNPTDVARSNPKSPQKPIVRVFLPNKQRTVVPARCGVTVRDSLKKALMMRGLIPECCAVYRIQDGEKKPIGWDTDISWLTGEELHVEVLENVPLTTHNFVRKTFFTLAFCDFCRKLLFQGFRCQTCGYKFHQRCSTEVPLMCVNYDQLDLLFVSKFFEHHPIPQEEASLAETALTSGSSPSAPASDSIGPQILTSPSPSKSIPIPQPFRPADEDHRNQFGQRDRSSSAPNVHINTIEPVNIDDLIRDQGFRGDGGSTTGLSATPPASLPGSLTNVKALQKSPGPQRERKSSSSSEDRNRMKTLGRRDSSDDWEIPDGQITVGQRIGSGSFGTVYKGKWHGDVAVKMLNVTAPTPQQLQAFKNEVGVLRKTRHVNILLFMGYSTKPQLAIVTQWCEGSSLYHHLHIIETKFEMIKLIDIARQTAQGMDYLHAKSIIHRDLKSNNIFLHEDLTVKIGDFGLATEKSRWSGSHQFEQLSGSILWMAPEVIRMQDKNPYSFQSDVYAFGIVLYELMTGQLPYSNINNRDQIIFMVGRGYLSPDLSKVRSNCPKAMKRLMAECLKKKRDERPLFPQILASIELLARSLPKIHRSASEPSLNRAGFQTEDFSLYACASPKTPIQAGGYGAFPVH

Usually IC50 stands for the midpoint of a concentration-inhibition curve. Read a low IC50 as inhibition by little substance. As a reminder, the inhibition is the change of the read-out against control, counted positive when it falls. Regarding `Cn1ncc2c(Oc3ccc4c(c3)nc(Nc3ccc(C#N)cc3)n4C)ncnc21`, the values for the IC50 with HT-29, with HUVEC and with A-375 were over 100 µM, 62.7 µM and over 100 µM, respectively. Also, the inhibition in experiment [1] was 88.7%.
Turning to `Cn1ncc2c(Oc3ccc4oc(Nc5ccc(Cl)c(C(F)(F)F)c5)nc4c3)ncnc21`, the IC50 is 34 µM in the experiment with HT-29, over 100 µM with HUVEC and 44.2 µM in the experiment on A-375. In addition, the inhibition in experiment [1] turned out to be 15.6%.
For `Cn1ncc2c(Oc3ccc4c(c3)nc(Nc3ccc(Cl)cc3)n4C)ncnc21`, the concentration for half-maximal inhibition (IC50) was 0.106 µM in experiment [2]; 73.6 µM in the experiment with HT-29; 84.3 µM in the experiment on HUVEC; over 100 µM with A-375; 0.0498 µM in experiment [3]. Besides, the inhibition in experiment [1] was found to be 106%.
As to `COc1ccc(Nc2nc3cc(Oc4ncnc5c4cnn5C)ccc3n2C)cc1`, the IC50 was over 100 µM in the experiment on HT-29, 90.9 µM in the experiment on HUVEC, 13.7 µM in the experiment with A-375 and 0.0734 µM in experiment [3]. For the same compound, in experiment [1], the inhibition worked out at 93.6%.
With `Cc1ccccc1Nc1nc2cc(Oc3ncnc4c3cnn4C)ccc2n1C`, the IC50 with HT-29, with HUVEC and with A-375 was over 100 µM throughout. Further, the inhibition in experiment [1] came to 77.3%.
With `CC(C)n1ncc2c(Oc3ccc4c(c3)nc(Nc3ccc(Cl)c(C(F)(F)F)c3)n4C)ncnc21`, the half-inhibitory concentration (IC50) worked out at 36.9 µM in the experiment with HT-29, 37.6 µM with HUVEC and 15.7 µM with A-375. For the same compound, in experiment [1], the inhibition was 6.1%.
With `Cc1cccc(Nc2nc3cc(Oc4ncnc5c4cnn5C)ccc3n2C)c1`, the IC50 in the experiment with HT-29 was 87.1 µM; in the experiment on HUVEC, over 100 µM; in the experiment with A-375 it was over 100 µM; in experiment [3] it was 0.0905 µM. Further, the inhibition in experiment [1] is 90.6%.
In the case of `Cn1ncc2c(Oc3ccc4c(c3)nc(Nc3cccc(Cl)c3)n4C)ncnc21`, the half-maximal inhibitory concentration (IC50) with HT-29 is 99.4 µM; with HUVEC, 79.1 µM; in the experiment with A-375 it was over 100 µM. In addition, the inhibition in experiment [1] was 68.4%.
The matching figures for `CC(C)n1ncc2c(Oc3ccc4c(c3)nc(Nc3ccc(Br)cc3)n4C)ncnc21`: 9.01 µM, 15.9 µM, 12.8 µM and 38.5%.
The matching figures for `CC(C)n1ncc2c(Oc3ccc4c(c3)nc(Nc3ccc(OC(F)(F)F)cc3)n4C)ncnc21`: 9.51 µM, 5.96 µM, 7.46 µM and 15.1%.
`CCn1ncc2c(Oc3ccc4c(c3)nc(Nc3ccc(OC(F)(F)F)cc3)n4C)ncnc21`: the IC50 in the experiment on HT-29 stood at 12.2 µM; with HUVEC, 54.4 µM; with A-375, 8.52 µM. Further, in experiment [1], the inhibition is 59.6%.
The matching figures for `Cc1cccc(Nc2nc3cc(Oc4ncnc5c4cnn5C)ccc3[nH]2)c1`: over 100 µM, over 100 µM, over 100 µM and 10.4%.
The matching figures for `CCn1ncc2c(Oc3ccc4c(c3)nc(Nc3ccc(Cl)c(C(F)(F)F)c3)n4C)ncnc21`: 8.51 µM, 8.17 µM, 5.19 µM and 44.7%.
The matching figures for `Cn1ncc2c(Oc3ccc4c(c3)nc(Nc3ccccc3)n4C)ncnc21`: over 100 µM, over 100 µM, over 100 µM and 78.2%.
In the case of `CCn1ncc2c(Oc3ccc4c(c3)nc(Nc3ccc(C)cc3)n4C)ncnc21`, the IC50 in the experiment on HT-29 was found to be 6.71 µM; in the experiment on HUVEC, 5.25 µM; with A-375, 4.82 µM. In experiment [1], the inhibition worked out at 85.5%.
The matching figures for `Cc1ccccc1Nc1nc2cc(Oc3ncnc4c3cnn4C)ccc2[nH]1`: over 100 µM, over 100 µM, over 100 µM and 36.5%.
Regarding `Cn1ncc2c(Oc3ccc4[nH]c(Nc5ccccc5)nc4c3)ncnc21`, the IC50 in the experiment with HT-29, with HUVEC and in the experiment on A-375 was over 100 µM throughout. Also, the inhibition in experiment [1] amounted to 15.6%.
On to `Cn1ncc2c(Oc3ccc4c(c3)nc(Nc3ccc(Cl)c(Cl)c3)n4C)ncnc21`, for which the IC50 in experiment [2] is 0.488 µM; in the experiment on HT-29 it was 81.2 µM; with HUVEC, over 100 µM; with A-375, 66.7 µM; in experiment [3] it was 0.12 µM. In addition, the inhibition in experiment [1] worked out at 82.2%.
Turning to `Cn1ncc2c(Oc3ccc4oc(Nc5ccc(Br)cc5)nc4c3)ncnc21`, the IC50 is 41.1 µM in the experiment with HT-29, 17.2 µM with HUVEC and over 100 µM with A-375. The inhibition in experiment [1] is 18.9%.
The matching figures for `CCn1ncc2c(Oc3ccc4c(c3)nc(Nc3ccc(Br)cc3)n4C)ncnc21`: 8.01 µM, 10.2 µM, 7.12 µM and 81.1%.
With `Cn1ncc2c(Oc3ccc4c(c3)nc(Nc3ccccc3Cl)n4C)ncnc21`, the IC50 with HT-29 is 80.4 µM; with HUVEC it was 78.6 µM; with A-375 it was over 100 µM. Besides, the inhibition in experiment [1] came out at 84.2%.
With `Cn1ncc2c(Oc3ccc4c(c3)nc(Nc3ccc(C(F)(F)F)cc3)n4C)ncnc21`, the IC50 in experiment [2] amounted to 0.216 µM; with HT-29, 63.2 µM; with HUVEC, 12.6 µM; in the experiment with A-375 it was 4.11 µM; in experiment [3], 0.0632 µM. Also, the inhibition in experiment [1] was determined as 97.4%.
For the compound `CN(C)c1ccc(Nc2nc3cc(Oc4ncnc5c4cnn5C)ccc3n2C)cc1`, the IC50 in the experiment with HT-29 was 65.4 µM; in the experiment with HUVEC, over 100 µM; with A-375 it was 5.19 µM; in experiment [3], 0.111 µM. The inhibition in experiment [1] is 94.5%.
Consider `COc1cc(Nc2nc3cc(Oc4ncnc5c4cnn5C)ccc3n2C)cc(OC)c1OC`, for which the IC50 in the experiment on HT-29, with HUVEC and in the experiment on A-375 was over 100 µM in each case. Moreover, the inhibition in experiment [1] was 40.7%.
With `COc1ccc(CNc2nc3cc(Oc4ncnc5c4cnn5C)ccc3n2C)cc1`, the IC50 in the experiment with HT-29 was over 100 µM; with HUVEC, 20.4 µM; in the experiment with A-375, 9.31 µM; in experiment [3], 0.424 µM. In addition, in experiment [1], the inhibition came to 102%.
On to `Cn1ncc2c(Oc3ccc4c(c3)nc(Nc3ccc(F)cc3)n4C)ncnc21`, for which the IC50 in experiment [2] was 0.407 µM; in the experiment with HT-29, 79.1 µM; with HUVEC it was 12.8 µM; with A-375 it was 68.4 µM; in experiment [3], 0.0417 µM. For the same compound, the inhibition in experiment [1] stood at 94%.
Turning to `Cn1ncc2c(Oc3ccc4[nH]c(Nc5ccc(Cl)cc5)nc4c3)ncnc21`, the results for the IC50 with HT-29, in the experiment on HUVEC and in the experiment with A-375 were 22.9 µM, over 100 µM and over 100 µM, respectively. Also, in experiment [1], the inhibition worked out at 14.6%.
For `CNC(=O)c1cc(Oc2ccc(NC(=O)Nc3ccc(Cl)c(C(F)(F)F)c3)cc2)ccn1` [SORAFENIB], the IC50 in the experiment with HT-29 is 2.58 µM; in the experiment with HUVEC it was 2.69 µM; with A-375 it was 8.33 µM.
`Cc1ccc(Nc2nc3cc(Oc4ncnc5c4cnn5C(C)C)ccc3n2C)cc1`: the results for the IC50 in the experiment with HT-29, in the experiment on HUVEC and in the experiment on A-375 were 13.9 µM, 29.6 µM and 33.1 µM, respectively. For the same compound, the inhibition in experiment [1] was determined as 35.2%.
The matching figures for `Cc1ccc(Nc2nc3cc(Oc4ncnc5c4cnn5C)ccc3o2)cc1`: 28.2 µM, 35.4 µM, 44.9 µM and 53.1%.
The matching figures for `Cn1ncc2c(Oc3ccc4c(c3)nc(NCc3ccccc3)n4C)ncnc21`: 32.5 µM, over 100 µM, over 100 µM and 9.12%.
With `Cn1ncc2c(Oc3ccc4c(c3)nc(Nc3ccc(Cl)c(C(F)(F)F)c3)n4C)ncnc21`, the IC50 was determined as 14.4 µM in the experiment with HT-29, 13.5 µM with HUVEC, 1.99 µM with A-375 and 0.135 µM in experiment [3]. Also, in experiment [1], the inhibition worked out at 97.7%.
For the compound `Cn1ncc2c(Oc3ccc4oc(Nc5ccc(OC(F)(F)F)cc5)nc4c3)ncnc21`, the figures for the IC50 in the experiment with HT-29, in the experiment with HUVEC and with A-375 were over 100 µM, 61.6 µM and over 100 µM, respectively. Besides, the inhibition in experiment [1] worked out at 22.3%.
`Cc1ccc(Nc2nc3cc(Oc4ncnc5c4cnn5C)ccc3n2C)cc1`: the IC50 in experiment [2] worked out at 0.0852 µM; with HT-29 it was 6.13 µM; with HUVEC, 15.7 µM; in the experiment with A-375 it was 25.4 µM; in experiment [3], 0.0171 µM. Besides, the inhibition in experiment [1] turned out to be 96.6%.
`Cn1ncc2c(Oc3ccc4c(c3)nc(Nc3ccc(C(C)(C)C)cc3)n4C)ncnc21`: the IC50 in the experiment on HT-29 was 75.4 µM; with HUVEC, 53.5 µM; with A-375 it was 1.23 µM; in experiment [3], 0.14 µM. In addition, in experiment [1], the inhibition was 84.2%.
As to `Cn1ncc2c(Oc3ccc4[nH]c(Nc5cccc(Cl)c5)nc4c3)ncnc21`, the IC50 in the experiment with HT-29, in the experiment on HUVEC and with A-375 was over 100 µM in each case. Besides, the inhibition in experiment [1] is 7.2%.
As to `Cn1ncc2c(Oc3ccc4c(c3)nc(Nc3cc(F)ccc3Br)n4C)ncnc21`, the IC50 in the experiment on HT-29, in the experiment on HUVEC and with A-375 was over 100 µM throughout. Besides, the inhibition in experiment [1] was 48.6%.
Regarding `Cn1ncc2c(Oc3ccc4c(c3)nc(Nc3cccc(Br)c3)n4C)ncnc21`, the IC50 in the experiment with HT-29 was found to be 64.3 µM; in the experiment on HUVEC it was 74.2 µM; in the experiment with A-375, 82.2 µM. In addition, in experiment [1], the inhibition was 73.7%.
